Bioassay records as filed in PubChem.
RGS4 inh = RGS4 inhibitors, primary screen, cell-based, HEK293 M3R inducible RGS4, calcium flux. Fluo-4 calcium flux; active compounds read high; triggered by carbachol at its EC20. B-score at 10 µM. Regulator of G-protein signaling 4 (Homo sapiens), P49798. 310,000 compounds, 0.45% hits;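 active = B-score, a plate-corrected calcium signal, over three deviations above library mean, with baseline fluorescence within five deviations of library mean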;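 note: RGS4 expression induced by doxycycline in cells with stable M3 receptor; B-score is computed from the integrated fluorescence ratio over baseline after carbachol; higher B-score means a larger calcium signal and so more RGS4 inhibition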
Target sequence (P49798 whole entry, looked up): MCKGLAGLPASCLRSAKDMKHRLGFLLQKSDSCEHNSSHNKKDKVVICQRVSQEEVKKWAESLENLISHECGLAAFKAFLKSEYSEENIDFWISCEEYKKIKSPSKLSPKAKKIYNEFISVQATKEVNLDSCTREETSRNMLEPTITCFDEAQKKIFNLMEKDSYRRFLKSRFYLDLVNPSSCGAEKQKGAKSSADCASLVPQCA
MrgX1 allo act = positive allosteric modulators of MrgX1, primary screen, HEK293 cells, Fluo-4 calcium flux. Mas-related G-protein coupled receptor member X1 (Homo sapiens), Q96LB2. FDSS; active compounds read high. 310,000 compounds, 0.63% hits. B-score at 10 µM;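 active = plate-corrected calcium response at least 3 library SD above typical, normal starting fluorescence, not activating the receptor alone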;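 note: compound read alongside a low EC10 to EC30 dose of BAM8-22 agonist; peak minus trough fluorescence over baseline measured at the second addition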
Target sequence (Q96LB2 whole entry, looked up): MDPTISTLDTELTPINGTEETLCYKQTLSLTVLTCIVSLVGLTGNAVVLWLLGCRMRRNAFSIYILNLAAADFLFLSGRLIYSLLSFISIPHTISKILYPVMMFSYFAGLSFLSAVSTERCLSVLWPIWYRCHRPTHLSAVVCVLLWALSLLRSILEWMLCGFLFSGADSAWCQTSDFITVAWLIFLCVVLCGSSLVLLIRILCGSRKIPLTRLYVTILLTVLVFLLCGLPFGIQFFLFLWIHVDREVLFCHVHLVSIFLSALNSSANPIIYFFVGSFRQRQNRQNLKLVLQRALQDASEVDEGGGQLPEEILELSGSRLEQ
MrgX1 antagonist = antagonists of human MrgX1 receptor, primary screen, HEK293 cells, Fluo-4 calcium flux. 310,000 compounds, 1.3% hits. BAM8-22 antagonism; active compounds read low. AID 588676, 2011. Mas-related G-protein coupled receptor member X1 (Homo sapiens), Q96LB2. B-score at 10 µM;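 active = calcium-response B-score plate-corrected more than 3 library SD below zero, starting fluorescence within 5 deviations, no agonist response on first addition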;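 note: peak minus trough fluorescence over baseline after final BAM8-22 challenge near maximal dose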
RGS4 pot = RGS4 potentiators or activators, primary screen, cell-based, HEK293 M3R inducible RGS4, calcium flux. carbachol calcium flux Fluo4; active compounds read low. B-score at 10 µM. 310,000 compounds, 0.92% hits. AID 463111, 2010;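 active = B-score of the integrated calcium signal more than 4 SD below the library mean, with starting fluorescence not abnormally high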;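 note: negative B-score means reduced calcium response which marks RGS4 activation or potentiation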
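Detection: kinetic calcium fluorescence imaging with Fluo4-AM dye, 2 µM / Material: HEK293 cells with stable M3R and inducible RGS4 / Schedule: recording 10 s baseline at 1 Hz, 100 s post-agonist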
MrgX1 agonist = agonists of human MrgX1 receptor, primary screen, HEK293 cells, Fluo-4 calcium flux | Mas-related G-protein coupled receptor member X1 (Homo sapiens), Q96LB2 | Fluo-4 calcium fluorescence, agonist mode; active compounds read high | 310,000 compounds, 0.44% hits | B-score at 10 µM;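 active = calcium response B-score plate-corrected fluorescence ratio at least 3 library SD, with starting fluorescence B-score inside 5 SD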
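System – MrgX1-expressing HEK293 cells · Incubation – cells plated overnight, dye loaded 0.5 h 37 °C, 0.5 h room temperature · Technique – kinetic Fluo-4 NW fluorescence of intracellular calcium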
PHOSPHO1 inh = PubChem AID 1565; recombinant PHOSPHO1, absorbance phosphatase assay; inhibition, % at 13.3 µM; 290,000 compounds, 1.1% hits; Phosphoethanolamine/phosphocholine phosphatase (Homo sapiens), Q8TCT1; in the data active = inhibition above about 60%
MrgX1 ant reconf = MrgX1 receptor antagonists, duplicate retest, confirmation, HEK293 cells, Fluo-4 calcium flux; BAM8-22 calcium flux; active compounds read low; 2,300 compounds, 19% hits; shares compounds with MrgX1 antagonist; remaining BAM8-22 calcium response % of control (active compounds read low), % at 10 µM;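 active = remaining agonist calcium response no higher than 100% minus 3 SD of agonist-only control wells, with starting fluorescence near control levels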;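 note: agonist BAM8-22 given at a near maximal EC90 to ECmax level; peak minus minimum fluorescence divided by baseline after agonist addition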
HEK293 Ca flux = nonspecific calcium signal in parental HEK293, confirmation, counter-screen for MrgX1 antagonist project, parental HEK293 cells, Fluo-4 calcium flux; shares compounds with MrgX1 antagonist; Fluo-4 calcium fluorescence, FDSS; fluorescence ratio F(max-min)/F0 at 10 µM; 4,000 compounds, 2% hits; AID 624111, 2012;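 active = duplicate-averaged calcium fluorescence ratio at least three times the standard deviation of buffer wells, a nonspecific response in parental cells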
HEK293 Ca counter = calcium response in parental HEK293 cells, primary screen, counter-screen for MrgX1 allosteric activator project, cell-based, Fluo-4 calcium flux, duplicate | shares compounds with MrgX1 antagonist | Fluo-4 fluorescence ratio; active compounds read high | fluorescence ratio F(max-min)/F0 at 10 µM | 4,000 compounds, 0.4% hits | AID 624114, 2012;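 active = calcium fluorescence ratio, averaged over duplicates, at least 3 SD of the buffer-well ratio, meaning a nonspecific response in receptor-free cells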;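 note: untransfected parental HEK293 lacking MrgX1 used as counterscreen for MrgX1 allosteric activators; fluorescence change taken during the second addition on a kinetic imager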
HEK293 Ca cntr2 = calcium response in parental HEK293 cells, primary screen, counter-screen for MrgX1 agonist project, cell-based, Fluo-4 calcium flux, duplicate, agonist mode. AID 624115, 2012. shares compounds with MrgX1 antagonist. fluorescence ratio F(max-min)/F0 at 10 µM. Fluo-4 calcium fluorescence (FDSS); active compounds read high. 4,000 compounds, 8.7% hits;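 active = calcium fluorescence ratio at least three times the spread of buffer wells, meaning a non-specific response in parental cells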
Active calls of the source: *; i = inactive; . = no result shown. Most compounds without a hit are left out; they make up all but 4.5% or so of the library.

SMILES | RGS4 inh | MrgX1 allo act | MrgX1 antagonist | RGS4 pot | MrgX1 agonist | PHOSPHO1 inh | MrgX1 ant reconf | HEK293 Ca flux | HEK293 Ca counter | HEK293 Ca cntr2
CC(C)c1ccc(-c2nc(N3CCCC3)nc3n[nH]c(N)c23)cc1 | i | i | -5.4* | i | i | 11 | i | i | i | i
Cc1nn(C)c(C(=O)N/N=C/c2ccc(-c3ccccc3)cc2)c1Cl | i | i | -10* | i | i | 28 | i | i | i | i
CC1=CC(=O)C=C(C)C1=NOS(=O)(=O)c1ccccc1 | i | . | . | i | . | -6 | . | . | . | .
Cc1cccc(NC(=O)CCCCCN2C(=O)[C@@H]3Cc4ccccc4CN3C2=O)c1 | i | i | i | i | i | 23 | . | . | . | .
CCOc1ccc(CNC(=O)c2ccc3c(c2)N(CC)CCS3)cc1 | i | i | -6.6* | i | i | 33 | 82%* | i | i | i
CCCNC(=O)c1ccc2nc(-c3ccccc3)c(-c3ccccc3)nc2c1 | i | i | -5.3* | i | i | 10 | i | i | i | i
C/C(CC(=O)Nc1ccc(Cl)c(C(F)(F)F)c1)=N\NC(=O)c1cc2ccccc2cc1O | i | i | i | i | i | -4 | . | . | . | .
Cc1cc(Oc2ccccc2)nc(-c2ccccc2)n1 | i | i | -4.5* | i | i | -49 | i | i | i | i
O=C(CC(=O)Nc1nc(C23CC4CC(CC(C4)C2)C3)cs1)NCCO | i | i | -5.7* | i | i | 3 | 65%* | i | i | i
CC(OC(=O)CCN=C1NS(=O)(=O)c2ccccc21)C(=O)N(C)c1ccccc1 (stereo not drawn) | i | i | -11* | i | i | . | i | i | i | i
COc1ccc(CNC(=O)COC(=O)C2CCC(C(C)(C)C)CC2)cc1 (stereo not drawn) | i | i | i | i | i | 2 | . | . | . | .
COc1ccc(CNc2nc(-c3ccccc3)nn2C(=O)c2cccs2)cc1 | i | i | -4.9* | i | i | -5 | i | i | i | 55*
O=C(NS(=O)(=O)c1ccc(Cl)cc1)c1ccccc1 | i | i | -4.9* | i | i | 9 | i | i | i | i
Cc1cccc(-c2nnc(SCC(=O)C(C)(C)C)n2C)c1 | i | i | i | i | i | 38 | . | . | . | .
O=C(c1ccc(Cl)c(S(=O)(=O)N2CCOCC2)c1)N1CCN(c2ccccc2)CC1 | i | i | -4.6* | i | i | 51 | i | i | i | i
CN1C2=C(C(=O)CC(C)(C)C2)C(c2cccs2)C2=C1CC(C)(C)CC2=O | i | i | i | i | i | . | . | . | . | .
C/C(=C\c1ccco1)CN1CCN(Cc2ccc(C)o2)C(CCO)C1 (stereo not drawn) | i | i | i | i | i | 24 | . | . | . | .
CCn1c2ccccc2c2nnc(NN)nc21 | i | i | i | i | i | -6 | . | . | . | .
Cc1ccc(C)c(S(=O)(=O)N2CCN(C(=O)c3cccnc3)CC2)c1 | i | i | -11* | i | i | 24 | i | i | i | i
COC(=O)CCCC1=CC2=C(c3ccccc3)C(=O)C(C)(OC(=O)C3CCCC3)C(=O)C2=CN1Cc1ccc(OC)cc1 (stereo not drawn) | i | i | i | i | i | 4 | . | . | . | .
COc1ccccc1CNS(=O)(=O)c1ccc(-n2cccn2)cc1 | i | i | i | i | i | 7 | . | . | . | .
CCS(=O)(=O)c1ccc2c(c1)N(S(C)(=O)=O)CC(C(=O)NC1CC1)O2 (stereo not drawn) | i | i | i | i | i | 23 | . | . | . | .
CCOc1ccc2c(c1)C(N(CCN1CCOCC1)C(=O)Nc1ccccc1)CC(C)(C)O2 (stereo not drawn) | i | i | i | i | i | 18 | . | . | . | .
O=[N+]([O-])/C=C1/CCCCCN1 | i | i | i | i | i | 2 | . | . | . | .
Cc1cc2ccccc2n1CCNC(=O)C1CC1 | i | i | -6* | i | i | 25 | i | i | i | i
SMILES | RGS4 inh | MrgX1 allo act | MrgX1 antagonist | RGS4 pot | MrgX1 agonist | PHOSPHO1 inh | MrgX1 ant reconf | HEK293 Ca flux | HEK293 Ca counter | HEK293 Ca cntr2
CCC(CC)c1nnc(NC(=O)CN2C(=O)c3ccccc3C2=O)s1 | i | i | i | i | i | -146 | . | . | . | .
COC(=O)c1cc(-c2ccc(C)o2)nc2ccccc12 | i | i | i | i | i | -9 | . | . | . | .
O=C(OCc1ccc([N+](=O)[O-])cc1)c1cnc(Cl)c(Cl)c1 | i | i | i | i | i | 17 | . | . | . | .
COc1ccc(C(=O)N/N=C/c2c(CO)cnc(C)c2O)cc1 | i | i | i | i | i | 16 | . | . | . | .
O=C(O)CCCC(=O)Nc1ccccc1C(=O)O | i | i | -6.4* | i | i | 11 | i | i | i | i
CC(C)(Oc1ccc(Cl)cc1)C(=O)NCC(c1ccco1)N1CCCCC1 (stereo not drawn) | i | i | -4.8* | i | i | . | i | i | i | i
CC1(C)CC1C(=O)Nc1ccc([N+](=O)[O-])cc1Br (stereo not drawn) | i | i | i | i | i | 1 | . | . | . | .
O=C(CCc1ccccc1)NC1CCSC1=O (stereo not drawn) | i | i | -6.1* | i | i | 4 | i | i | i | i
Cc1ccc(Nc2nc(N)nc(CN3CCN(Cc4ccc5c(c4)OCO5)CC3)n2)c(C)c1 | i | i | i | i | i | 13 | . | . | . | .
COc1cc(C(=O)OCn2nnc3ccccc3c2=O)cc(OC)c1OC | i | i | i | i | i | 20 | . | . | . | .
